Measurements pooled from the literature.
Protocols differ between the studies behind these lines. Values after ≈ are worked out from the molar mass of the structure shown.

| SMILES | test | system | setting | measurement | result |
| --- | --- | --- | --- | --- | --- |
| COc1ccc(C2=Nn3c(nnc3-c3cc(-c4ccc(Cl)cc4)n[nH]3)SC2C)cc1 (centres unmarked) | general toxicity | mouse | intravenous, 4 mg/kg, single dose | MTD | 4 mg/kg |
| N=c1c2c(-c3ccccc3)c(-c3ccccc3)n(Cc3ccccc3)c2ncn1[C@H]1CC[C@H](O)CC1 |  | male beagle dog, plasma | oral, 1 mg/kg, single dose | Tmax | ~15 h |
| CC(=O)N[C@@H](CC(N)=O)C(=O)N[C@@H](CC(N)=O)C(=O)N[C@@H](CC(C)C)C(=O)N[C@H]1CSSC[C@@H](C(=O)N[C@H](C(N)=O)[C@@H](C)O)NC(=O)[C@H](CCCNC(=N)N)NC(=O)[C@H](Cc2c[nH]cn2)NC(=O)[C@H](Cc2cccc3ccccc23)NC(=O)CNC(=O)[C@H](Cc2c[nH]c3ccccc23)NC(=O)[C@H](CC(=O)O)NC(=O)[C@H](CCC(N)=O)NC(=O)[C@H](Cc2cccc3ccccc23)NC(=O)[C@H](C(C)C)NC1=O |  | PBS | pH 7.4 | solubility | 270 µg/mL (≈ 136 µM) |
| C[C@H](N)Cn1ncc2ccc3c(c21)CCCO3 | potentiometric | water |  | pKa | 8.45 |
| CCCC(CCC)NC(=O)c1ccc2c(c1)OCO2 | general toxicity | Swiss mouse | intraperitoneal | MTD | 700 mg/kg |
| COc1ccnc(C(=O)N[C@H]2COC(=O)[C@H](Cc3ccccc3)[C@@H](OC(=O)C(C)C)[C@H](C)OC2=O)c1OCOC(=O)C(C)C |  |  |  | pKa | 2.4 |
| Cc1ncc(C)n2nc(/C=C/c3nc(N4CCCC4)cc(N4CCOCC4)n3)nc12 |  | male beagle dog, plasma | oral, 0.3 mg/kg | Tmax | 1.2 h |
| CC(=O)N[C@@H](CC(N)=O)C(=O)N[C@@H](CCCNC(=N)N)C(=O)N[C@@H](CC(C)C)C(=O)N[C@H]1CSSC[C@@H](C(=O)N[C@H](C(N)=O)[C@@H](C)O)NC(=O)[C@H](CCCNC(=N)N)NC(=O)[C@H](Cc2c[nH]cn2)NC(=O)[C@H](Cc2cccc3ccccc23)NC(=O)CNC(=O)[C@H](Cc2c[nH]c3ccccc23)NC(=O)[C@H](CC(=O)O)NC(=O)[C@H](CCC(N)=O)NC(=O)[C@H](Cc2c[nH]c3ccccc23)NC(=O)[C@H](C(C)C)NC1=O |  | PBS | pH 7.4 | solubility | 340 µg/mL (≈ 169 µM) |
| CCCCCCCCCCCC(=O)OC[C@@H](COP(=O)(O)OCCNC(=O)c1ccc(Cn2c(=O)[nH]c3c(N)nc(OCCOC)nc32)cc1)OC(=O)CCCCCCCCCCC | general toxicity | mouse | intravenous | MTD | 150 mg/kg |
| Cc1cc(C)nc(Nc2ncc(C(=O)NCCc3c(C)[nH]c4ccccc34)cn2)c1 |  |  |  | pKa | 5.8 |
| Nc1ncc(-c2nc(N3CCOCC3)nc(N3CCOCC3)n2)c(C(F)F)n1 | shake flask | FeSSIF | 24 h | thermodynamic solubility | 13.9 µM (≈ 5.48 µg/mL) |
| CC[C@H](C)[C@H](NC(=O)[C@H](CO)NC(=O)[C@H](CCCNC(=N)N)NC(C)=O)C(=O)N[C@H]1CSSC[C@@H](C(=O)N[C@H](C(N)=O)[C@@H](C)O)NC(=O)[C@H](CCCNC(=N)N)NC(=O)[C@H](Cc2c[nH]cn2)NC(=O)[C@H](C)NC(=O)CNC(=O)[C@H](Cc2c[nH]c3ccccc23)NC(=O)[C@H](CC(=O)O)NC(=O)[C@H](CCC(N)=O)NC(=O)[C@H](Cc2cccc3ccccc23)NC(=O)[C@H](C(C)C)NC1=O |  | PBS | pH 7.4 | solubility | 2110 µg/mL (≈ 1130 µM) |
| C=C(CC)C(=O)c1ccc(OCC(=O)O)c(Cl)c1Cl | general toxicity | mouse | intraperitoneal | MTD | 30 mg/kg |
| CC(C)(C)c1cc(NC(=O)Nc2ccc(Oc3ccnc4[nH]c(=O)cnc34)cc2F)n(-c2ccccc2)n1 | general toxicity | CD-1 mouse | oral, single dose | MTD | 40 mg/kg |
